Assay outcomes as filed in PubChem.
This is a sample that favours compounds with a hit; in the whole collection about 4.9% have one here.
NPY1 pot ag – human NPY-Y1 potentiation or agonism, primary screen | P25929 | NPY-Y1 expressing cells, potentiator/agonist activation | activation, % at 3.6 µM | 220,000 tested, 0.37% active | AID 1304; in the data active = activation above about 33%, passing the limit was not always enough;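 note: cells stimulated with NPY at EC10 then isoproterenol at EC100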
RAM network inh – inhibitors of the yeast RAM network | S. cerevisiae dse1pr::URA3 reporter, 5-FOA growth OD615, 2 d; analog-sensitive cbk1-as2 kinase mutant strain | inhibition, % at 50 µM | 190,000 tested, 1.8% active;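 active = inhibition above a set limit, 3 SD over mean compound inhibition, cut at about 8.4% in these data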;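 note: inhibition rescues growth on 5-FOA so higher OD means more RAM inhibition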
NPY-Y2 antag – blocks the human neuropeptide Y Y2 receptor. P49146. NPY-Y2 expressing cells, antagonist mode. inhibition, % at 2.7 µM. 140,000 tested, 0.99% active. AID 793; in the data active = inhibition above about 17%
Target sequence (P49146 whole entry, looked up): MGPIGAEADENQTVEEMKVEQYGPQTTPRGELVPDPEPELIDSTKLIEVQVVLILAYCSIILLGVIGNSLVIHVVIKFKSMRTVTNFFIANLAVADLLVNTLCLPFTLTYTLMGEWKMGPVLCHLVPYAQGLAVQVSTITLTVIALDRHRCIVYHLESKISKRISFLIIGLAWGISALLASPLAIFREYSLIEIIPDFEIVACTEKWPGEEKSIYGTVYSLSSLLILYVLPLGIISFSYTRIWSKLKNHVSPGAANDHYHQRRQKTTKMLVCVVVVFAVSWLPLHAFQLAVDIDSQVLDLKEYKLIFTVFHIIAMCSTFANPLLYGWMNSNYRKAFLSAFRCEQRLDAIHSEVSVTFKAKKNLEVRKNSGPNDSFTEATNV
NPY-Y2 PAM-ag – potentiators or agonists of human neuropeptide Y receptor Y2 | P49146 | cells expressing NPY-Y2, potentiator/agonist read-out | activation, % at 3.6 µM | 220,000 tested, 0.45% active | AID 1359; in the data active = activation above about 27%;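 note: cells stimulated with NPY near EC25 plus isoproterenol at EC100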
WT yeast gro inh – growth inhibition of WT yeast, mitochondrial fusion screen. 190,000 tested, 2.1% active. inhibition, % at 10 µM. mitochondrial fusion phenotypic screen, WT strain; in the data active = inhibition above about 58%; tested in S. cerevisiae
NPY-Y1 antag – blocks the human neuropeptide Y Y1 receptor | P25929 | HEK293-CNG Y1 cells, membrane potential fluorescence; NPY at EC95, then isoproterenol | inhibition, % at 3.6 µM | 200,000 tested, 1% active | AID 1040;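 active = inhibition above the campaign mean inhibition of all tested compounds plus 3 SD, cut at about 20% in these data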
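Benchmarks – high control isoproterenol alone, low control NPY with isoproterenol · Material – HEK293 Y1/CNG channel cell line · Times – dye 3 h, compound 60 min room temperature, stimulation 45 min · Probe or stimulus – NPY (25 nM), isoproterenol (1 µM), Ro 20-1724 (25 µM) · Evaluation – % inhibition of NPY effect · Signal – fluorescence, membrane potential probe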
Of the large screens only hits and unclear results are named; the others gave an inactive call.

CCn1c(SCC(=O)Nc2nc3ccccc3s2)nc2c(c1=O)SC(C)C2 (configuration not stated)	none
Cc1cccc(C(=O)NC(=S)NNC(=O)c2cccs2)c1	none
Cc1cccc(C=Nc2ccccc2C(N)=O)c1	none
Cc1ccc(CN(CC(=O)NC2CCCC2)C(=O)CSc2nnc(COc3ccccc3)o2)cc1	RAM network inh 8.7
CCOC(=O)c1sc(NC(=O)/C=C/c2cnn(C)c2C)c(C(=O)OC(C)C)c1C	WT yeast gro inh 59.2
Cc1ccc(-c2nnc(SCc3ccccc3F)o2)cc1	WT yeast gro inh 60
Cc1cc(C)c(-c2noc(C(=O)OC(C)(C)C)c2C(=O)OC(C)(C)C)c(C)c1	WT yeast gro inh 65.6
CCOC(=O)Cn1c(=NC(=O)c2nc3ccccc3s2)sc2cc(S(N)(=O)=O)ccc21	RAM network inh 10
CCOC(=O)c1c(/N=C/c2cc([N+](=O)[O-])ccc2O)sc(C)c1C	none
C(=N\Nc1ccc2ccccc2n1)/c1ccc2c(c1)OCCO2	none (no result: NPY-Y2 antag)
CCOc1ccccc1C(=O)N[C@H](C(=O)OCc1cc([N+](=O)[O-])cc2c1OCOC2)C(C)C	RAM network inh 8.8
Cc1cc(NC(=O)Cn2cnc3c(nnn3-c3ccc(C)c(Cl)c3)c2=O)no1	none (no result: NPY-Y2 antag)
COc1ccc(NC(=O)c2cc(-c3cc(C)cc(C)c3O)n[nH]2)cc1Cl	WT yeast gro inh 65.9
CCN(CCCNC(=O)CCc1nc(-c2ccc(C)cc2)no1)c1cccc(C)c1	WT yeast gro inh 64
CCC(Sc1nc2ccccc2o1)C(=O)O (configuration not stated)	NPY-Y1 antag 21 (no result: NPY-Y2 antag)
COC(=O)[C@@H]1[C@@H](C#N)C2(c3ccccc3-c3ccccc32)N(c2ccc(Cl)cc2)N1C#N	WT yeast gro inh 74
CCOC(=O)C1=C(C)C(c2cccc(Oc3ccccc3)c2)NC(=S)N1 (configuration not stated)	WT yeast gro inh 66.0
Cc1cccc(OCc2nc(C#N)c(N3CC(C)CC(C)C3)o2)c1 (configuration not stated)	NPY-Y2 antag 18, NPY-Y1 antag 56
CN1CCN(C2=Cc3ccccc3Sc3cc(F)c(Cl)cc32)CC1	WT yeast gro inh 98
CC1CCCC(NC(=O)CCCn2c(=S)[nH]c3ccccc3c2=O)C1C (configuration not stated)	RAM network inh 9.0 (no result: NPY-Y2 antag)
O=C(NCCCNC(=O)C(F)(F)C(F)F)C(F)(F)C(F)F	none
COc1ccc(OCc2nc(C#N)c(N3CCN(c4ccc(OC)cc4)CC3)o2)cc1	RAM network inh 8.4, NPY-Y2 antag 25, NPY-Y1 antag 37
CCOc1ccc(NC(=S)Nc2ccc(OCC)cc2)cc1	none (no result: NPY-Y2 antag)
CCC(=O)Nc1cccc(NC(=S)NC(=O)c2cc3ccccc3o2)c1	none (no result: NPY-Y2 antag)
CCOC(=O)c1c(/N=C/c2cc(OC)cc([N+](=O)[O-])c2O)sc(C)c1C	RAM network inh 9.5
Cc1nc(=O)c(-c2ccccc2)c(C)n1CCCCCC(=O)O	WT yeast gro inh 82.6
O=C(CNC(=O)c1ccccc1)OCc1cccc(Br)c1	none (no result: NPY-Y2 antag)
S=C(Nc1ccccc1)N1CCn2cccc2C1c1cccnc1 (configuration not stated)	none
O=C(Cn1ncc2c(=O)oc3ccccc3c21)NCCC1=CCCCC1	none
CCN1CCN(CCNC(=O)c2ccc(/C=C3/Sc4ccccc4N(Cc4ccccc4C)C3=O)cc2)CC1	WT yeast gro inh 77 (no result: NPY-Y2 antag)
C=CCNC(=O)/C(=C/c1ccccc1OCC)NC(=O)c1ccccc1	none
O=C(CCC(=O)NCCO)NCCO	none (no result: NPY-Y2 antag)
COc1ccc(NC(=O)C2CC(c3ccc(OC)c(OC)c3)=NO2)cc1OC (configuration not stated)	none
FC(F)(F)c1cccc(Nc2nc(N3CCCC3)nc(N3CCCC3)n2)c1	none (no result: NPY-Y2 antag)
CSc1ncccc1C(=O)OCC(=O)c1ccccc1	none (no result: NPY-Y2 antag)
Cc1ccc(Cn2ncn3c(cc4ccccc43)c2=O)cc1	none
